Source: ChEMBL document CHEMBL1687745 (Antimicrob Agents Chemother, 2009)
≈ marks a conversion by molar mass, not a printed value. Calls of active or inactive are those of the source. The calls are words filed in the database; no cut-off is given here.

What was measured:
Yersinia pestis = assay: Antimicrobial activity against Yersinia pestis by broth microdilution method; assay type: functional
Enterococcus faecium = assay: Antimicrobial activity against vancomycin-resistant Enterococcus faecium B42762 by broth microdilution method; assay type: functional
Enterococcus faecalis [1] = assay: Antimicrobial activity against vancomycin-resistant Enterococcus faecalis ATCC 51575 by broth microdilution method; assay type: functional
Escherichia coli = assay: Antimicrobial activity against Escherichia coli J53 clinical isolate by broth microdilution method; assay type: functional
Brevibacillus brevis = assay: Antimicrobial activity against Bacillus brevis clinical isolate by broth microdilution method; assay type: functional
Summary of the method: (§1)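 Broth microdilution. Log-phase cultures (5 × 10^5 CFU/ml) seeded in 96-well plates with compound from 0 to 20 µM or 1% DMSO control. Incubated at 37°C for 16 to 20 h. Growth read as absorbance at 600 nm.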

Burkholderia mallei = assay: Antimicrobial activity against Burkholderia mallei ATCC 23344 by broth microdilution method; assay type: functional
Burkholderia cepacia = assay: Antimicrobial activity against Burkholderia cepacia clinical isolate by broth microdilution method; assay type: functional; summary of the method: as §1
Bacillus pumilus = assay: Antimicrobial activity against Bacillus pumilus clinical isolate by broth microdilution method; assay type: functional; summary of the method: as §1
Klebsiella pneumoniae = assay: Antimicrobial activity against Klebsiella pneumoniae 5657 by broth microdilution method; assay type: functional; summary of the method: as §1
Enterococcus faecalis [2] = assay: Antimicrobial activity against Enterococcus faecalis 29212 clinical isolate by broth microdilution method; assay type: functional
Bacillus anthracis [3] = assay: Antimicrobial activity against Bacillus anthracis Sterne spores by broth microdilution method; assay type: functional
Staphylococcus aureus [4] = assay: Antibacterial activity against Staphylococcus aureus Smith infected in Swiss Webster mouse assessed as assessed as protection against microbe-induced mortality at 10 mg/kg, iv administered as single dose 15 mins post bacterial challenge measured 48 hrs post infection; assay type: functional
Summary of the method: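 Swiss Webster mice (n = 10/group) were challenged i.p. with 8.3 × 10^8 CFU. After 15 min they received a single i.v. dose in 10% dimethyl acetamide–5% dextrose in water (pH 4.0), alongside vehicle and daptomycin (10 mg/kg) controls. Survival was followed for 48 h.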

Bacillus anthracis [5] = assay: Antimicrobial activity against Bacillus anthracis Sterne vegetative cells by broth microdilution method; assay type: functional
HeLa = assay: Effect on cell membrane integrity in human HeLa cells assessed as lactate dehydrogenase release at 32 times MIC against Staphylococcus aureus by CytoTox ONE homogenous membrane integrity assay; assay type: cell-based
Summary of the method: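 Confluent HeLa cells in DMEM treated for 1 h with a range of compound concentrations, 1% DMSO final. […] LDH activity in the supernatant measured by a membrane-integrity kit.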

Bacillus anthracis [6] = assay: Antimicrobial activity against Bacillus anthracis Ames by broth microdilution method in presence of 10% fetal calf serum; assay type: functional
Staphylococcus aureus [7] = assay: Antimicrobial activity against Staphylococcus aureus ATCC 25923 by broth microdilution method; assay type: functional; summary of the method: as §1
Staphylococcus aureus [8] = assay: Antimicrobial activity against methicillin-resistant Staphylococcus aureus 1094 by broth microdilution method; assay type: functional
Bacillus subtilis [9] = assay: Antimicrobial activity against Bacillus subtilis clinical isolate by broth microdilution method; assay type: functional
[10] = test system: Mycolicibacterium smegmatis; assay: Antimicrobial activity against Mycobacterium smegmatis 19420 by broth microdilution method; assay type: functional; summary of the method: as §1
[11] = test system: Burkholderia pseudomallei; assay: Antimicrobial activity against Burkholderia pseudomallei DD503 by broth microdilution method; assay type: functional
Bacillus anthracis [12] = assay: microbe, parasite or virus in culture; conditions: Ames
Bacillus anthracis [13] = assay: Antimicrobial activity against Bacillus anthracis Vollum clinical isolate by broth microdilution method; assay type: functional
Bacillus anthracis [14] = assay: Protection against Bacillus anthracis Sterne spores induced cell death in mouse J774A1 cells assessed as live viable cells at 10 uM by Sytox green dye staining assay relative to untreated control; assay type: functional, J774.A1
Bacillus subtilis [15] = assay: Inhibition of DNA synthesis in Bacillus subtilis BD54 at 5 X MIC by [3H]thymidine incorporation assay; assay type: functional, organism-based
Summary of the method: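 Precursors were [methyl-3H]thymidine (DNA), [5-3H]uridine (RNA), L-[4,5-3H]leucine (protein) and N-acetyl-D-[1-3H]glucosamine (cell wall). Samples taken over time, precipitated with equal volume of ice-cold 20% TCA, filtered on glass fibre, and counted. cpm plotted against time.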

[16] = test system: Burkholderia thailandensis; assay: Antimicrobial activity against Burkholderia thailandensis by broth microdilution method; assay type: functional
Bacillus anthracis [17] = assay: Inhibition of spore germination in Bacillus anthracis Sterne spores at MIC after 4 hrs; assay type: functional, organism-based
Bacillus anthracis [18] = assay: Antibacterial activity against Bacillus anthracis Ames spores infected in C57BL/6 mouse assessed as mouse survival rate at 1 mg/kg, ip for 5 days every 6 hrs administered 6 hrs post bacterial challenge measured up to 20 days post infection; assay type: functional; conditions: route intraperitoneal
Staphylococcus aureus [19] = assay: Antimicrobial activity against Staphylococcus aureus by broth microdilution method; assay type: functional; summary of the method: as §1
Enterococcus faecalis [20] = assay: Antimicrobial activity against Enterococcus faecalis clinical isolate by broth microdilution method; assay type: functional; summary of the method: as §1
Bacillus anthracis [21] = assay: Protection against Bacillus anthracis Sterne spores induced cell death in mouse J774A1 cells assessed as dead cells at 10 uM by Sytox green dye staining assay relative to untreated control; assay type: functional, J774.A1
Pseudomonas aeruginosa = assay: Antimicrobial activity against Pseudomonas aeruginosa PAO1 by broth microdilution method; assay type: functional; summary of the method: as §1
[22] = Cytotoxicity against human HeLa cells after 3 days by MTS assay in presence of 10% fetal calf serum; assay type: cell-based
Bacillus licheniformis = assay: Antimicrobial activity against Bacillus licheniformis clinical isolate by broth microdilution method; assay type: functional
Staphylococcus aureus [23] = assay: Antimicrobial activity against methicillin-resistant Staphylococcus aureus clinical isolate by broth microdilution method; assay type: functional
Bacillus subtilis [24] = assay: Effect on bacterial membrane permeability in Bacillus subtilis BD54 upto 10 times MIC using DiSC3 fluorescent dye staining based fluorimetric assay; assay type: functional, organism-based
Summary of the method: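 B. subtilis BD54 grown in LB to OD600 0.4–0.5, washed, and resuspended to OD600 0.1 in 5 mM HEPES pH 7.4 with 20 mM glucose. Loaded with 1 µM DiSC3(5) for 10 min at room temperature, then 100 mM KCl added. […] Fluorescence read at 5 min (ex 622, em 670 nm). DNP 200 µg/ml positive control; mean ± SD of 8 wells.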

Priestia megaterium = assay: Antimicrobial activity against Bacillus megaterium clinical isolate by broth microdilution method; assay type: functional
Staphylococcus aureus [25] = assay: Antibacterial activity against MBX 1090 resistant Staphylococcus aureus NCTC8325 isolates selected on 10 to 12 days of serial passage through MBX 1090; assay type: functional
Summary of the method: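 Eight independent S. aureus NCTC8325 cultures were grown with compound at 0.125× to 128× MIC. Each day, cells were passaged from the highest-concentration well still showing >50% of untreated growth, for up to 20 days. Colonies isolated from resistant cultures were confirmed by MIC assay.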

[26] = test system: Mycolicibacterium smegmatis; assay: Antimicrobial activity against Mycobacterium smegmatis 35798 by broth microdilution method; assay type: functional; summary of the method: as §1
Bacillus anthracis [27] = assay: microbe, parasite or virus in culture; conditions: Ames; remark: listed apart in the source
[28] = test system: Mycolicibacterium smegmatis; assay: Antimicrobial activity against Mycobacterium smegmatis 700009 by broth microdilution method; assay type: functional; summary of the method: as §1

`C(=C\c1cc2ccc(C3=NCCN3)cc2[nH]1)/c1cc2ccc(C3=NCCN3)cc2[nH]1` showed an MIC (Yersinia pestis) of 13 µg/mL (≈ 33 µM), an MIC (Enterococcus faecium) of 0.3 µg/mL (≈ 0.76 µM) and an MIC (Enterococcus faecalis [1]) of 0.6 µg/mL (≈ 1.52 µM). For the same molecule, the MIC (Escherichia coli) was 0.6 µg/mL (≈ 1.52 µM), the MIC (Brevibacillus brevis) was 0.6 µg/mL (≈ 1.52 µM) and the MIC (Burkholderia mallei) was 1.6 µg/mL (≈ 4.06 µM). It also gave an MIC (Burkholderia cepacia) of 19 µg/mL (≈ 48.2 µM), an MIC (Bacillus pumilus) of 0.2 µg/mL (≈ 0.507 µM) and an MIC (Klebsiella pneumoniae) of 1.3 µg/mL (≈ 3.3 µM). For the same molecule, the MIC (Enterococcus faecalis [2]) was 0.3 µg/mL (≈ 0.76 µM), the MIC (Bacillus anthracis [3]) was 0.3 µg/mL (≈ 0.76 µM) and the survival at 10 mg/kg (Staphylococcus aureus [4]) was 80%. For the same molecule, the MIC (Bacillus anthracis [5]) was 1.2 µg/mL (≈ 3.04 µM), the Activity (HeLa) was “Non-toxic” and the MIC (Bacillus anthracis [6]) was 0.6 µg/mL. It also gave an MIC (Staphylococcus aureus [7]) of 0.9 µg/mL (≈ 2.28 µM), an MIC (Staphylococcus aureus [8]) of 0.6 µg/mL (≈ 1.52 µM) and an MIC (Bacillus subtilis [9]) of 0.3 µg/mL (≈ 0.76 µM). It also gave an MIC [10] of 0.2 µg/mL (≈ 0.507 µM), an MIC [11] of 3.1 µg/mL (≈ 7.86 µM) and an MIC (Bacillus anthracis [12]) of 0.2 µg/mL (≈ 0.507 µM). The MBC (Bacillus anthracis [13]) was 1.2 µg/mL (≈ 3.04 µM), the MIC (Bacillus anthracis [13]) was 0.6 µg/mL (≈ 1.52 µM) and the Activity (Bacillus anthracis [14]) was 73%. For the same molecule, the inhibition (Bacillus subtilis [15]) was “Active”, the MIC [16] was 19 µg/mL (≈ 48.2 µM) and the inhibition (Bacillus anthracis [17]) was “inactive”. For the same molecule, the survival at 1 mg/kg (Bacillus anthracis [18]) was 100%, the MIC (Staphylococcus aureus [19]) was 1.2 µg/mL (≈ 3.04 µM) and the MIC (Enterococcus faecalis [20]) was 0.6 µg/mL (≈ 1.52 µM). For the same molecule, the Activity (Bacillus anthracis [21]) was 27%, the MIC (Pseudomonas aeruginosa) was 25 µg/mL (≈ 63.4 µM) and the CC50 at 72 h [22] was 10 µg/mL. For the same molecule, the MIC (Bacillus licheniformis) was 2.3 µg/mL (≈ 5.83 µM), the MIC (Staphylococcus aureus [23]) was 2.3 µg/mL (≈ 5.83 µM) and the Activity (Bacillus subtilis [24]) was “Active”. The MIC (Priestia megaterium) was 0.6 µg/mL (≈ 1.52 µM), the MIC (Staphylococcus aureus [25]) was 16 µg/mL (≈ 40.6 µM) and the MIC [26] was 0.1 µg/mL (≈ 0.253 µM). The MBC (Bacillus anthracis [27]) was 2.3 µg/mL (≈ 5.83 µM), the MIC (Bacillus anthracis [27]) was 0.6 µg/mL (≈ 1.52 µM) and the MIC [28] was 0.2 µg/mL (≈ 0.507 µM).
